Measured values as given in ChEMBL document CHEMBL1629431, “Synthesis and antitumor activity of some 2, 3-disubstituted quinazolin-4(3H)-ones and 4, 6- disubstituted- 1, 2, 3, 4-tetrahydroquinazolin-2H-ones” (2010).

How the values were obtained:
Assay type in all cases: functional
CCRF-CEM = test: Growth inhibition of human CCRF-CEM cells at 10 uM after 48 hrs by coulter counter method; conditions: read-out: GI
In short: (§1)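 Single high-dose NCI 60-cell-line panel screen across nine tumor subpanels. Test solutions (0.2 mL) were added in duplicate to wells holding 1.8 mL of culture at 6 × 10⁴ cells/mL. Controls got PBS and DMSO at identical dilutions. Incubation was 48 h at 37 °C in humidified 5% CO₂. Cells were diluted 10-fold in saline, Coulter-counted and dilution-corrected. Results were expressed as percent growth inhibition versus control.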

HL-60(TB) = test: Growth inhibition of human HL-60(TB) cells at 10 uM after 48 hrs by coulter counter method; conditions: HL-60, 48 h, read-out: GI
In short: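 Part of the NCI 60-cell-line single-high-dose panel. Cells were seeded at 6 × 10⁴ cells/mL with test solution in duplicate wells, alongside PBS/DMSO controls at identical dilutions. Plates were held 48 h at 37 °C in a humidified 5% CO₂ incubator. Cells were then diluted 10-fold in saline and counted by Coulter counter, with counts corrected for dilution. Results are percent growth of treated cells, reported as GI %.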

K562 = test: Growth inhibition of human K562 cells at 10 uM after 48 hrs by coulter counter method; conditions: K562, 48 h, read-out: GI; in short: as §1
A549 = test: Growth inhibition of human A549 cells at 10 uM after 48 hrs by coulter counter method; conditions: A549, 48 h, read-out: GI; in short: as §1
HOP-92 = test: Growth inhibition of human HOP92 cells at 10 uM after 48 hrs by coulter counter method; conditions: HOP-92, 48 h, read-out: GI; in short: as §1
NCI-H226 = test: Growth inhibition of human NCI-H226 cells at 10 uM after 48 hrs by coulter counter method; conditions: NCI-H226, 48 h, read-out: GI; in short: as §1
NCI-H23 = test: Growth inhibition of human NCI-H23 cells at 10 uM after 48 hrs by coulter counter method; conditions: NCI-H23, 48 h, read-out: GI; in short: as §1
NCI-H522 = test: Growth inhibition of human NCI-H522 cells at 10 uM after 48 hrs by coulter counter method; conditions: NCI-H522, 48 h, read-out: GI; in short: as §1
COLO 205 = test: Growth inhibition of human COLO205 cells at 10 uM after 48 hrs by coulter counter method; conditions: COLO 205, 48 h, read-out: GI; in short: as §1
HCT-116 = test: Growth inhibition of human HCT116 cells at 10 uM after 48 hrs by coulter counter method; conditions: HCT-116, 48 h, read-out: GI; in short: as §1
HT-29 = test: Growth inhibition of human HT-29 cells at 10 uM after 48 hrs by coulter counter method; conditions: HT-29, 48 h, read-out: GI; in short: as §1
KM12 = test: Growth inhibition of human KM12 cells at 10 uM after 48 hrs by coulter counter method; conditions: KM12, 48 h, read-out: GI; in short: as §1
SF-268 = test: Growth inhibition of human SF268 cells at 10 uM after 48 hrs by coulter counter method; conditions: SF-268, 48 h, read-out: GI; in short: as §1
SF-539 = test: Growth inhibition of human SF539 cells at 10 uM after 48 hrs by coulter counter method; conditions: SF-539, 48 h, read-out: GI; in short: as §1
SNB-75 = test: Growth inhibition of human SNB75 cells at 10 uM after 48 hrs by coulter counter method; conditions: SNB-75, 48 h, read-out: GI; in short: as §1
U-251 = test: Growth inhibition of human U251 cells at 10 uM after 48 hrs by coulter counter method; conditions: U-251, 48 h, read-out: GI; in short: as §1
M14 = test: Growth inhibition of human M14 cells at 10 uM after 48 hrs by coulter counter method; conditions: M14, 48 h, read-out: GI; in short: as §1
SK-MEL-2 = test: Growth inhibition of human SK-MEL-2 cells at 10 uM after 48 hrs by coulter counter method; conditions: SK-MEL-2, 48 h, read-out: GI; in short: as §1
SK-MEL-28 = test: Growth inhibition of human SK-MEL-28 cells at 10 uM after 48 hrs by coulter counter method; conditions: SK-MEL-28, 48 h, read-out: GI; in short: as §1
UACC-62 = test: Growth inhibition of human UACC62 cells at 10 uM after 48 hrs by coulter counter method; conditions: UACC-62, 48 h, read-out: GI; in short: as §1
OVCAR-4 = test: Growth inhibition of human OVCAR4 cells at 10 uM after 48 hrs by coulter counter method; conditions: OVCAR-4, 48 h, read-out: GI; in short: as §1
OVCAR-8 = test: Growth inhibition of human OVCAR8 cells at 10 uM after 48 hrs by coulter counter method; conditions: OVCAR-8, 48 h, read-out: GI; in short: as §1
SK-OV-3 = test: Growth inhibition of human SKOV3 cells at 10 uM after 48 hrs by coulter counter method; conditions: SK-OV-3, 48 h, read-out: GI; in short: as §1
786-0 = test: Growth inhibition of human 786-0 cells at 10 uM after 48 hrs by coulter counter method; conditions: 786-0, 48 h, read-out: GI; in short: as §1
CAKI-1 = test: Growth inhibition of human Caki1 cells at 10 uM after 48 hrs by coulter counter method; conditions: CAKI-1, 48 h, read-out: GI; in short: as §1
SN12C = test: Growth inhibition of human SN12C cells at 10 uM after 48 hrs by coulter counter method; conditions: read-out: GI; in short: as §1
UO-31 = test: Growth inhibition of human UO31 cells at 10 uM after 48 hrs by coulter counter method; conditions: UO-31, 48 h, read-out: GI; in short: as §1
PC-3 = test: Growth inhibition of human PC3 cells at 10 uM after 48 hrs by coulter counter method; conditions: PC-3, 48 h, read-out: GI; in short: as §1
MCF7 = test: Growth inhibition of human MCF7 cells at 10 uM after 48 hrs by coulter counter method; conditions: MCF7, 48 h, read-out: GI; in short: as §1
MDA-MB-231 = test: Growth inhibition of human MDA-MB-231 cells at 10 uM after 48 hrs by coulter counter method; conditions: MDA-MB-231, 48 h, read-out: GI; in short: as §1
[1] = Growth inhibition of human Hs 578T cells at 10 uM after 48 hrs by coulter counter method; conditions: read-out: GI; in short: as §1
BT-549 = test: Growth inhibition of human BT549 cells at 10 uM after 48 hrs by coulter counter method; conditions: BT-549, 48 h, read-out: GI; in short: as §1
T47D = test: Growth inhibition of human T47D cells at 10 uM after 48 hrs by coulter counter method; conditions: read-out: GI; in short: as §1
MDA-MB-468 = test: Growth inhibition of human MDA-MB-468 cells at 10 uM after 48 hrs by coulter counter method; conditions: MDA-MB-468, 48 h, read-out: GI; in short: as §1
MOLT-4 = test: Growth inhibition of human MOLT4 cells at 10 uM after 48 hrs by coulter counter method; conditions: MOLT-4, 48 h, read-out: GI; in short: as §1
SR = test: Growth inhibition of human SR cells at 10 uM after 48 hrs by coulter counter method; conditions: read-out: GI; in short: as §1
IGROV-1 = test: Growth inhibition of human IGROV1 cells at 10 uM after 48 hrs by coulter counter method; conditions: IGROV-1, 48 h, read-out: GI; in short: as §1

Structure (SMILES) | inhibition of growth at 10 µM (CCRF-CEM) | inhibition of growth at 10 µM (HL-60(TB)) | inhibition of growth at 10 µM (K562) | inhibition of growth at 10 µM (A549) | inhibition of growth at 10 µM (HOP-92) | inhibition of growth at 10 µM (NCI-H226) | inhibition of growth at 10 µM (NCI-H23) | inhibition of growth at 10 µM (NCI-H522) | inhibition of growth at 10 µM (COLO 205) | inhibition of growth at 10 µM (HCT-116) | inhibition of growth at 10 µM (HT-29) | inhibition of growth at 10 µM (KM12) | inhibition of growth at 10 µM (SF-268) | inhibition of growth at 10 µM (SF-539) | inhibition of growth at 10 µM (SNB-75) | inhibition of growth at 10 µM (U-251) | inhibition of growth at 10 µM (M14) | inhibition of growth at 10 µM (SK-MEL-2) | inhibition of growth at 10 µM (SK-MEL-28) | inhibition of growth at 10 µM (UACC-62) | further results
CCn1c(-n2ccnc2)nc2ccccc2c1=O | 30% | 30% | 37.9% | 30% | 30% | 30% | 30% | 30% | 30% | 30% | 30% | 30% | 30% | 30% | 30% | 30% | 30% | 30% | 30% | 30% | inhibition of growth at 10 µM (OVCAR-4): 30%; inhibition of growth at 10 µM (OVCAR-8): 30%; inhibition of growth at 10 µM (SK-OV-3): 30%; inhibition of growth at 10 µM (786-0): 30%; inhibition of growth at 10 µM (CAKI-1): 46.3%; inhibition of growth at 10 µM (SN12C): 30%; inhibition of growth at 10 µM (UO-31): 30%; inhibition of growth at 10 µM (PC-3): 30%; inhibition of growth at 10 µM (MCF7): 30%; inhibition of growth at 10 µM (MDA-MB-231): 30%; inhibition of growth at 10 µM [1]: 30%; inhibition of growth at 10 µM (BT-549): 30%; inhibition of growth at 10 µM (T47D): 30%; inhibition of growth at 10 µM (MDA-MB-468): 30%
O=c1c2ccccc2nc(Nc2cc(O)nc(S)n2)n1-c1ccc(Cl)cc1 | 30% | 30% | 36.5% | 30% | 30% | 30% | 30% | 30% | 30% | 30% | 30% | 30% | 30% | 30% | 30% | 30% | 30% | 30% | 30% | 30% | inhibition of growth at 10 µM (MOLT-4): 30.8%; inhibition of growth at 10 µM (SR): 36.4%; inhibition of growth at 10 µM (IGROV-1): 30%; inhibition of growth at 10 µM (OVCAR-4): 30%; inhibition of growth at 10 µM (OVCAR-8): 30%; inhibition of growth at 10 µM (SK-OV-3): 30%; inhibition of growth at 10 µM (786-0): 30%; inhibition of growth at 10 µM (CAKI-1): 30%; inhibition of growth at 10 µM (SN12C): 30%; inhibition of growth at 10 µM (UO-31): 30%; inhibition of growth at 10 µM (PC-3): 30%; inhibition of growth at 10 µM (MCF7): 30%; inhibition of growth at 10 µM (MDA-MB-231): 30%; inhibition of growth at 10 µM [1]: 30%; inhibition of growth at 10 µM (BT-549): 30%; inhibition of growth at 10 µM (T47D): 30%; inhibition of growth at 10 µM (MDA-MB-468): 30%
COc1ccc(C2NC(=O)Nc3ccc(CNc4ccccn4)cc32)cc1 (stereo not drawn) | 30% | 30% | 30% | 30% | 30% | 30% | 30% | 30% | 30% | 36.8% | 30% | 30% | 30% | 30% | 30% | 30% | 30% | 30% | 30% | 30% | inhibition of growth at 10 µM (MOLT-4): 30%; inhibition of growth at 10 µM (SR): 30%; inhibition of growth at 10 µM (IGROV-1): 30%; inhibition of growth at 10 µM (OVCAR-4): 30%; inhibition of growth at 10 µM (OVCAR-8): 30%; inhibition of growth at 10 µM (SK-OV-3): 30%; inhibition of growth at 10 µM (786-0): 30%; inhibition of growth at 10 µM (CAKI-1): 30%; inhibition of growth at 10 µM (SN12C): 30%; inhibition of growth at 10 µM (UO-31): 30%; inhibition of growth at 10 µM (PC-3): 30%; inhibition of growth at 10 µM (MCF7): 30%; inhibition of growth at 10 µM (MDA-MB-231): 30.2%; inhibition of growth at 10 µM [1]: 30%; inhibition of growth at 10 µM (BT-549): 30%; inhibition of growth at 10 µM (T47D): 33.1%; inhibition of growth at 10 µM (MDA-MB-468): 30%
